Measured values as given in ChEMBL document CHEMBL1136930, “Doubly loaded cycloSaligenyl-pronucleotides - 5,5'-Bis-(cycloSaligenyl-2',3'-dideoxy-2',3'-didehydrothymidine monophosphates)” (J Med Chem, 2009).

Experiments:
[1] = Chemical stability assessed as hydrolysis half life by HPLC analysis; type: physicochemical
[2] = Chemical stability assessed as hydrolysis half life in aqueous phosphate buffer saline at pH 7.3 by HPLC analysis; type: physicochemical; details: for t1/2: buffer; for half-life: aqueous phosphate buffered saline
[3] = tested on: Human immunodeficiency virus 2; assay: Antiviral activity against HIV2 in wild type human CEM cells assessed as virus-induced cytopathic effect after 4 to 5 days by microscopy; type: functional, organism-based, CCRF-CEM
Method in brief: (§1)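 50% effective concentration against HIV in wild-type or thymidine kinase-deficient CEM T-lymphocytes, reported as the mean of two to three independent experiments.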

[4] = tested on: Human immunodeficiency virus 2; assay: Antiviral activity against HIV2 in thymidine kinase deficient human CEM cells assessed as virus-induced cytopathic effect after 4 to 5 days by microscopy; type: functional, organism-based, CCRF-CEM; method in brief: as §1
[5] = tested on: Human immunodeficiency virus 1; assay: Antiviral activity against HIV1 in wild type human CEM cells assessed as virus-induced cytopathic effect after 4 to 5 days by microscopy; type: functional, organism-based, CCRF-CEM; method in brief: as §1
[6] = Chemical stability assessed as half life of hydrolysis in RPMI-1640 culture medium at pH 7.6 in presence 10% heat-inactivated fetal calf serum by HPLC analysis; type: physicochemical; details: cattle; for t1/2: serum
[7] = (§2) Cytostatic activity against wild type human CEM cells; type: cell-based, CCRF-CEM; details: wild type CEM (CCRF-CEM) cells
Method in brief: (§3)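 50% cytostatic concentration measured in wild-type CEM T-lymphocyte cultures.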

[8] = Ratio of hydrolysis half life in aqueous phosphate buffer saline at pH 7.3 to hydrolysis half life in RPMI-1640 culture medium at pH 7.6 in presence 10% heat-inactivated fetal calf serum; type: ADME
[9] = Chemical stability assessed as hydrolysis half life in aqueous phosphate buffer saline at pH 7.6 by HPLC analysis; type: physicochemical; details: for t1/2: buffer; for half-life: aqueous phosphate buffered saline
[10] = Ratio of hydrolysis half life in RPMI-1640 culture medium at pH 7.6 in presence 10% heat-inactivated fetal calf serum to hydrolysis half life in aqueous phosphate buffer saline at pH 7.6; type: ADME; details: cattle
CCRF-CEM = assay: as §2; type: cell-based; details: ccrf-cem; method in brief: as §3
[11] = Human immunodeficiency virus 2, CCRF-CEM
[12] = Human immunodeficiency virus 1, CCRF-CEM

Structure (SMILES)	t1/2 [2] [h]	EC50 [3, 11] [µM]	EC50 ([4]; ccrf-cem) [µM]	EC50 [5, 12] [µM]	CC50 [7] [µM]	EC50 [4, 11] [µM]	also measured
Cc1cccc2c1OP(=O)(OC[C@@H]1C=C[C@H](n3cc(C)c(=O)[nH]c3=O)O1)OC2 (some centres undefined)							half-life [1]: 15 h
Cc1cn([C@H]2C=C[C@@H](COP3(=O)OCc4cccc(-c5cccc6c5OP(=O)(OC[C@@H]5C=C[C@H](n7cc(C)c(=O)[nH]c7=O)O5)OC6)c4O3)O2)c(=O)[nH]c1=O (some centres undefined)	8.2						
Cc1cn([C@H]2C=C[C@@H](COP3(=O)OCc4cc(-c5ccc6c(c5)COP(=O)(OC[C@@H]5C=C[C@H](n7cc(C)c(=O)[nH]c7=O)O5)O6)ccc4O3)O2)c(=O)[nH]c1=O (some centres undefined)	1.7	0.62	7.5	0.51	115		t1/2 [6]: 0.8 h; Ratio [8]: 2; t1/2 [9]: 0.5 h
CC(C)(C)c1cc(-c2cc(CO)c(O)c(C(C)(C)C)c2)cc(CO)c1O		7.9		7.9	20	6.9	
OCc1cc(-c2ccc(O)c(CO)c2)ccc1O		117		99	> 250	18	
Cc1cn([C@H]2C=C[C@@H](COP3(=O)OCc4cc(-c5ccc(O)c(CO)c5)ccc4O3)O2)c(=O)[nH]c1=O (some centres undefined)		0.91		0.73	82	3.7	half-life [2]: 2.2 h; half-life [6]: 2.1 h; half-life [9]: 2 h
Cc1cn([C@H]2C=C[C@@H](COP3(=O)OCc4cc(-c5ccccc5)ccc4O3)O2)c(=O)[nH]c1=O (some centres undefined)							half-life [1]: 3.1 h
Cc1cc(-c2cc(C)c(O)c(CO)c2)cc(CO)c1O		> 50		20	96	> 50	
Cc1cc(-c2cc(C)c3c(c2)COP(=O)(OC[C@@H]2C=C[C@H](n4cc(C)c(=O)[nH]c4=O)O2)O3)cc2c1OP(=O)(OC[C@@H]1C=C[C@H](n3cc(C)c(=O)[nH]c3=O)O1)OC2 (some centres undefined)		0.83		0.4	64	0.85	half-life [2]: 2.2 h; half-life [6]: 2.3 h; half-life [9]: 2.3 h
Cc1cn([C@H]2C=C[C@@H](COP3(=O)OCc4cc(-c5cc6c(c(C(C)(C)C)c5)OP(=O)(OC[C@@H]5C=C[C@H](n7cc(C)c(=O)[nH]c7=O)O5)OC6)cc(C(C)(C)C)c4O3)O2)c(=O)[nH]c1=O (some centres undefined)		1.3		0.88	20	2.9	Ratio [10]: 2; half-life [2]: 4.7 h; half-life [6]: 8.3 h; half-life [9]: 4.1 h
Cc1cn([C@H]2C=C[C@@H](COP3(=O)OCc4cccc(-c5cccc6c5OP(=O)(OC[C@@H]5C=C[C@H](n7cc(C)c(=O)[nH]c7=O)O5)OC6)c4O3)O2)c(=O)[nH]c1=O (single isomer, unassigned; form 1)	3.2						
Cc1cn([C@H]2C=C[C@@H](COP3(=O)OCc4cc(-c5ccc6c(c5)COP(=O)(OC[C@@H]5C=C[C@H](n7cc(C)c(=O)[nH]c7=O)O5)O6)ccc4O3)O2)c(=O)[nH]c1=O (single isomer, unassigned; form 1)	1		4.4				EC50 ([3]; ccrf-cem): 1.2 µM; EC50 ([5]; ccrf-cem): 0.46 µM; t1/2 [6]: 0.6 h; CC50 (CCRF-CEM): 107 µM; t1/2 [9]: 0.4 h
Cc1cn([C@H]2C=C[C@@H](COP3(=O)OCc4cc(-c5cc6c(c(C(C)(C)C)c5)OP(=O)(OC[C@@H]5C=C[C@H](n7cc(C)c(=O)[nH]c7=O)O5)OC6)cc(C(C)(C)C)c4O3)O2)c(=O)[nH]c1=O (single isomer, unassigned; form 1)	4.3		2.8				EC50 ([3]; ccrf-cem): 1.6 µM; EC50 ([5]; ccrf-cem): 0.81 µM; t1/2 [6]: 7.9 h; CC50 (CCRF-CEM): 18 µM; t1/2 [9]: 3.9 h
Cc1cn([C@H]2C=C[C@@H](COP3(=O)OCc4cccc(-c5cccc6c5OP(=O)(OC[C@@H]5C=C[C@H](n7cc(C)c(=O)[nH]c7=O)O5)OC6)c4O3)O2)c(=O)[nH]c1=O (single isomer, unassigned; form 2)	8.5						
Cc1cn([C@H]2C=C[C@@H](COP3(=O)OCc4cc(-c5ccc6c(c5)COP(=O)(OC[C@@H]5C=C[C@H](n7cc(C)c(=O)[nH]c7=O)O5)O6)ccc4O3)O2)c(=O)[nH]c1=O (single isomer, unassigned; form 2)	3.3		3.3				EC50 ([5]; ccrf-cem): 0.47 µM; half-life [6]: 1 h; CC50 (CCRF-CEM): 78 µM; half-life [9]: 0.7 h
Cc1cn([C@H]2C=C[C@@H](COP3(=O)OCc4cc(-c5cc6c(c(C(C)(C)C)c5)OP(=O)(OC[C@@H]5C=C[C@H](n7cc(C)c(=O)[nH]c7=O)O5)OC6)cc(C(C)(C)C)c4O3)O2)c(=O)[nH]c1=O (single isomer, unassigned; form 2)	4.7		3.2				EC50 ([3]; ccrf-cem): 1 µM; EC50 ([5]; ccrf-cem): 0.49 µM; t1/2 [6]: 8 h; CC50 (CCRF-CEM): 19 µM; t1/2 [9]: 4.1 h
Cc1cn([C@H]2C=C[C@@H](COP3(=O)OCc4cc(-c5cc6c(c(C(C)(C)C)c5)OP(=O)(OC[C@@H]5C=C[C@H](n7cc(C)c(=O)[nH]c7=O)O5)OC6)cc(C(C)(C)C)c4O3)O2)c(=O)[nH]c1=O (single isomer, unassigned; form 3)	5.3		2.6				EC50 ([3]; ccrf-cem): 2 µM; EC50 ([5]; ccrf-cem): 0.86 µM; t1/2 [6]: 9.1 h; t1/2 [9]: 4.4 h
Cc1cn([C@H]2C=C[C@@H](CO)O2)c(=O)[nH]c1=O [STAVUDINE]		0.79		0.56	> 250	29	
